# From PubChem
# MrgX1 allo act: allosterically activates human MrgX1 receptor signaling; B-score at 10 µM; Q96LB2; MrgX1-HEK293, Fluo-4 calcium flux, FDSS; stronger effect = higher value; AID 588675; 310,000 compounds, 0.63% hits;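 active means plate-corrected calcium response at least 3 library SD above typical, normal starting fluorescence, not activating the receptor alone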;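 further: compound read alongside a low EC10 to EC30 dose of BAM8-22 agonist; peak minus trough fluorescence over baseline measured at the second addition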
# Target sequence (Q96LB2 whole entry, looked up): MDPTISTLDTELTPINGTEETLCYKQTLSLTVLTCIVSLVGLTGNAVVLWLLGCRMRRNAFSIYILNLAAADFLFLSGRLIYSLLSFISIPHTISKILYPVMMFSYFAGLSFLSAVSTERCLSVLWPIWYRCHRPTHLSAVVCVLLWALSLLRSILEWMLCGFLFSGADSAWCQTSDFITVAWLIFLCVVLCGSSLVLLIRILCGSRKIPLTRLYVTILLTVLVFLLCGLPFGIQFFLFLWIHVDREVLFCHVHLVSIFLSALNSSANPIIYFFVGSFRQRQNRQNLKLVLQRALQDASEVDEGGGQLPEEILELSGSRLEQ
# RGS4 pot: potentiators or activators of RGS4; HEK293 M3R/inducible RGS4, carbachol calcium flux Fluo4; stronger effect = lower value; B-score at 10 µM; 310,000 compounds, 0.92% hits; AID 463111;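 active means B-score of the integrated calcium signal more than 4 SD below the library mean, with starting fluorescence not abnormally high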;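 further: negative B-score means reduced calcium response which marks RGS4 activation or potentiation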
#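 Also added: carbachol at ECmax as muscarinic agonist stimulus; Assay system: HEK293 cells with stable M3R and inducible RGS4; Timing: overnight RGS4 induction, 30 min dye load 37 °C, 20 min compound RT; Measured by: Fluo4-AM (2 µM) calcium-flux fluorescence, kinetic read.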
# MrgX1 ag: human MrgX1 receptor agonism, primary screen. Q96LB2. MrgX1-HEK293 cells, Fluo-4 calcium fluorescence, agonist mode; stronger effect = higher value. B-score at 10 µM. 310,000 compounds, 0.44% hits. AID 588627;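 active means calcium response B-score plate-corrected fluorescence ratio at least 3 library SD, with starting fluorescence B-score inside 5 SD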
#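 Assay system: MrgX1-expressing HEK293 cells / Amount: fifteen thousand cells per well / Doses: test compound in the initial addition of three / Timing: cells plated overnight, dye loaded 0.5 h 37 °C, 0.5 h room temperature / Technique: kinetic calcium dye fluorescence, Fluo-4 NW / Control set: positive and negative controls per plate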
# MrgX1 antagonist: blocks BAM8-22 activation of human MrgX1 receptor. MRGX1-HEK293 calcium flux, Fluo-4, BAM8-22 antagonism; stronger effect = lower value. B-score at 10 µM. 310,000 compounds, 1.3% hits;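 active means calcium-response B-score plate-corrected more than 3 library SD below zero, starting fluorescence within 5 deviations, no agonist response on first addition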;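 further: peak minus trough fluorescence over baseline after final BAM8-22 challenge near maximal dose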
# RGS4 block: inhibitors of human RGS4. 310,000 compounds, 0.45% hits. B-score at 10 µM. P49798. HEK293 M3R/RGS4 inducible, Fluo-4 calcium flux; stronger effect = higher value; triggered by carbachol at its EC20;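 active means B-score, a plate-corrected calcium signal, over three deviations above library mean, with baseline fluorescence within five deviations of library mean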;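 further: RGS4 expression induced by doxycycline in cells with stable M3 receptor; B-score is computed from the integrated fluorescence ratio over baseline after carbachol; higher B-score means a larger calcium signal and so more RGS4 inhibition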
# Target sequence (P49798 whole entry, looked up): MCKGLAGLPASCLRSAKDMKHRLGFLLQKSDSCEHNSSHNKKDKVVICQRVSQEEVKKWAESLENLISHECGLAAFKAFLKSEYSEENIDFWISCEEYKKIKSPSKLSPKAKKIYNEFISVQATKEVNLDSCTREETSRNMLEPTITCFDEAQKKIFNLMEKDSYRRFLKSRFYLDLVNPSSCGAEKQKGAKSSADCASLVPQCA
# * marks the source's active call; other numbers are inactive results; i = inactive; nt = no result shown; ! = not confirmed by another sample. A selection: hits, their analogues and other compounds. The true share with any hit is near 3.5%.
SMILES,MrgX1 allo act,RGS4 pot,MrgX1 ag,MrgX1 antagonist,RGS4 block
Cc1ccc(NS(=O)(=O)c2cc([N+](=O)[O-])ccc2N/N=C/c2sc(N3CCOCC3)nc2-c2ccccc2)c(C)c1,i,i,i,-9.43*,i
Cc1[nH]c2ccccc2c1C(=O)NS(=O)(=O)Nc1ccc(Cl)cc1,i,i,i,i,i
CCCc1nnc(NC(=O)C(=O)NCCN(CC)CC)s1,nt,-7.34*,nt,nt,i
COc1cc(/C=N/n2cnnc2)ccc1OS(=O)(=O)c1ccccc1[N+](=O)[O-],i,i,i,-6.61*,i
N#CC1=C(N)OC2=C(CC/C2=C\c2ccccc2)C1c1ccccc1 (configuration not stated),i,i,140*,i,i
CCOC(=O)c1c(C)[nH]c(C2=NNC(=Nc3cccc(Cl)c3)SC2)c1C,21.8*,i,i,i,i
CCc1ccc(S(=O)(=O)/N=C2/C=C(Sc3ncn[nH]3)C(=O)c3ccccc32)cc1,6.97*,nt,i,i,nt
CCOc1cc(C(=O)NC2CCCCCCC2)cc(OCC)c1OCC,i,i,i,i,i
O=C(Cn1c(-c2ccccc2)c[n+]2ccsc12)c1ccc(Br)cc1,i,-8.13*,i,i,i
COc1ccc(C(=O)OCCc2sc[n+](CC(=O)c3ccccc3)c2C)cc1,i,-10.8*,i,i,i
COc1cccc(C(=O)Oc2cc(C)[nH]c(=O)c2[N+](=O)[O-])c1OC,i,i,i,-4.77*,i
C=CCn1c(SCC(=O)Nc2ccc(OC)cc2)nc2c([nH]c3ccccc32)c1=O,i,i,i,i,i
CCc1ccc(OCC(=O)NNC(=O)Cc2c(F)cccc2Cl)cc1,i,i,i,-6.89*,i
CC(C)Oc1ccc(CSC(=N)N)cc1,i,i,i,i,i
Cc1ccc(NC(=O)[C@@]2(CC(=O)O)CC(/C=C/c3ccccc3)=NO2)c(C)c1,i,i,i,i,i
COC(=O)C1=C(C)NC(=O)/C1=C\c1cc(C)n(-c2ccccc2F)c1C,i,i,i,-5.5*,i
Cc1cc2ccc3ccccc3c2cc1CN(C)C,i,i,i,i,i
COc1cccc(C=O)c1OCCCOc1cccc2cccnc12,i,i,33.3*,i,i
Cc1sc2ncnc(NCCCO)c2c1C,i,i,i,i,i
CCN(CC)c1ccc(/C=C(/C#N)c2nc3ccc(C)cc3[nH]2)c(OC(C)C)c1,i,i,40.5*,i,i
CCn1c(/C=C/c2cc[n+](C)cc2)nc2ccccc21,i,i,i,-5.92*,i
Cc1ccc(OCC(=O)NNC(=S)NC(=O)c2ccc(Br)o2)c(C)c1,10.2*,-10.7*,i,i,i
CCn1cc(C2C(C(=O)Nc3ccc(Br)cn3)=C(C)NC3=C2C(=O)CCC3)c(C)n1 (configuration not stated),i,i,i,i,i
O=C1COc2ccc(C(=O)/C=C/c3ccccc3)cc2N1,i,i,32.8*,i,i
O=C(O)c1cccc(-c2ccc(/C=N/Nc3ccc([N+](=O)[O-])cc3)o2)c1,i,i,i,-7*,i
SMILES,MrgX1 allo act,RGS4 pot,MrgX1 ag,MrgX1 antagonist,RGS4 block
Cc1ccc(NNC(=O)c2ccno2)cc1Cl,i,i,i,i,i
COCc1cc(Sc2cccc(Cl)c2Cl)nc(-c2ccccc2)n1,8.03*,i,i,i,i
Cc1cc([N+](=O)[O-])nn1CC(=O)Nc1cccc2nonc12,i,i,i,i,i
CC(=O)NC12CC3CC(C1)CC(C(=O)Oc1ccc(N(C)S(=O)(=O)c4cc(C)ccc4C)cc1)(C3)C2,i,i,i,i,i
Cc1ccc(C2C(C#N)=C(N)SC(N)=C2C#N)c(C)c1,i,i,52.2*,i,i
N#CC1=C(N)OC2=C(CC/C2=C\c2ccccc2Cl)C1c1ccccc1Cl (configuration not stated),i,i,i,-11.7*,i
CCOC(=O)CSc1nc2ccc(NC(=O)CSc3nnnn3Cc3ccccc3)cc2s1,6.92*,i,i,i,i
c1ccc(CNc2ccccn2)cc1,i,i,i,i,i
CCOc1ccc(NC(=O)CCN2CCN(S(=O)(=O)c3ccc(F)cc3)CC2)cc1,i,i,i,i,i
CC12COC3(C(=O)Nc4nccs4)CC1CCC32C (configuration not stated),i,i,i,i,i
N#C/C(=C(/O)COC(=O)Cc1c[nH]c2ccccc12)c1nc2ccccc2[nH]1,i,i,i,-4.93*,i
C(#Cc1ccccc1)C[N+]1(CC#Cc2ccccc2)CCCC1,i,-8.05*,i,i,i
Cc1cc(N2CC(C(=O)Nc3nccs3)CC2=O)ccc1C(C)C (configuration not stated),i,i,i,i,i
COc1ccc(-c2noc(CNS(=O)(=O)c3ccc(NC(C)=O)cc3)n2)cc1OC,i,i,i,i,i
O=C(/C=C/c1ccccc1)Nc1cccnc1,i,i,i,i,i
CCCC1(CCC)C(=O)NC(=NCCc2ccc(OC)c(OC)c2)NC1=O,i,i,i,i,i
CCOc1ccc(NC2=C(OC)C(=O)c3ccccc3C2=O)cc1,7.35*,i,i,i,i
COCc1cc(N2CCN(c3ccccc3F)CC2)nc(-c2ccccc2)n1,i,i,i,i,i
N#C/C(=C/c1ccc(N2CCCCC2)o1)c1cccc(F)c1,i,i,i,-6.37*,i
COc1cc(-c2nc3ccccn3c2NCc2ccccc2)ccc1SC1CCCCC1,i,i,i,i,i
CC(C)CC1(C)N=C(c2ccccc2)C(=S)N1 (configuration not stated),i,i,i,i,i
Cc1cccc(-n2c(SCc3cc(=O)n4ccsc4n3)nc3ccccc32)c1,i,-7.43*,i,i,i
Cc1ccccc1OCCNc1cc(N2CCNCC2)ccc1[N+](=O)[O-],i,i,26.9*,i,5.08*
CCCCOc1ccc(N(CC(=O)NC2CCCCC2)C(=O)CCC(=O)Nc2ccccn2)cc1,i,i,i,i,i
